A short description of test [1]: nonspecific flux increase, KCNQ1-free cells – parental CHO cells, counter-screen for KCNQ1 potentiator project (AID 493006;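 active = duplicate-averaged activation above buffer control mean plus 5 SD of those controls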;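 for activation: fluorescence ratio of max minus min over baseline after K+ and Tl+ depolarization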). Conditions: parental CHO-K1 cells, FluxOR thallium flux, at 10 µM; stronger effect = higher value. The method in brief:
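Material: untransfected host CHO-K1 cells with FluxOR thallium dye. Timing: overnight 37 °C plating, 90 min RT dye, 20 min compound. Detection: kinetic FluxOR fluorescence, 10 s baseline, 110 s after stimulus. Read-out basis: max-minus-min fluorescence over baseline, percent of buffer-to-R-L3 span. Replicates: duplicate wells per compound, percent values averaged.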
A general note: The purpose of a counterscreen is to sort out artefacts and off-target activity.

In test [2] the target is Potassium voltage-gated channel subfamily KQT member 1 (Homo sapiens) (UniProt P51787). Description: enhancement of KCNQ1 channel thallium flux – FluxOR thallium flux, CHO cells, duplicates, confirmation (AID 493007).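 For outcome: cells depolarized by a potassium plus thallium sulfate stimulus after compound.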 The note with it: KCNQ1 cell line, FluxOR thallium flux fluorescence, at 10 µM; stronger effect = higher value, % of reference activator effect, buffer zero. The method in brief: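 Test system – KCNQ1-expressing CHO cell line · Incubation – FluxOR dye loading 90 min, compound exposure 20 min, room temperature · Detection – FluxOR Tl+ flux fluorescence, 10 s baseline plus 110 s recording · Controls – buffer-only wells as 0% and R-L3 activator as 100%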
Chain of Potassium voltage-gated channel subfamily KQT member 1 (Homo sapiens) (P51787 whole entry, looked up): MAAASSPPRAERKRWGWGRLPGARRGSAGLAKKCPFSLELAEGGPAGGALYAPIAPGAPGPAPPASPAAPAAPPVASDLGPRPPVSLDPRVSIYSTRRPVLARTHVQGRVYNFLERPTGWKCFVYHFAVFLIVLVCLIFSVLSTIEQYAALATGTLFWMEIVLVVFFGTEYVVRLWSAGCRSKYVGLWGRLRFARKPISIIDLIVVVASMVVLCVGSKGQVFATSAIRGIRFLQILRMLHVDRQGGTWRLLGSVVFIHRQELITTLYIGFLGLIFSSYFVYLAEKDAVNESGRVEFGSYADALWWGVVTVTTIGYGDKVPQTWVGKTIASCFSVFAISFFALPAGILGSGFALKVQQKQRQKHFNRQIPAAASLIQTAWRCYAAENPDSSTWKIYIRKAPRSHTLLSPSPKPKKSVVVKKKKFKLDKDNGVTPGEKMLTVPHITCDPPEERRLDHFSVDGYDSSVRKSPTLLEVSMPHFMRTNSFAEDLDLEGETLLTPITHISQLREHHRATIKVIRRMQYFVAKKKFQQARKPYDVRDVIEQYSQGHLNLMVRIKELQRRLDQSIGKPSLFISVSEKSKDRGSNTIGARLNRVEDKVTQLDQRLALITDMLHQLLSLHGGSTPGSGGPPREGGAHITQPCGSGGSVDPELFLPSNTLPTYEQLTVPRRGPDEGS

The target of test [3] is Potassium voltage-gated channel subfamily KQT member 2 (Rattus norvegicus) (UniProt O88943). Kind of test: KCNQ2 thallium flux enhancement – KCNQ2-CHO-K1 cells, selectivity assay for KCNQ1 potentiator project (AID 493009;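 active = mean duplicate potentiation above the buffer control mean plus 5 SD of buffer wells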;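 note: assay conditions were tuned for KCNQ1 rather than KCNQ2 modulators; signal is max minus min fluorescence divided by baseline after thallium stimulus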). Conditions: FluxOR thallium flux fluorescence, at 10 µM; stronger effect = higher value, scaled: buffer 0, activator control 100.
Chain of Potassium voltage-gated channel subfamily KQT member 2 (Rattus norvegicus) (O88943 whole entry, looked up): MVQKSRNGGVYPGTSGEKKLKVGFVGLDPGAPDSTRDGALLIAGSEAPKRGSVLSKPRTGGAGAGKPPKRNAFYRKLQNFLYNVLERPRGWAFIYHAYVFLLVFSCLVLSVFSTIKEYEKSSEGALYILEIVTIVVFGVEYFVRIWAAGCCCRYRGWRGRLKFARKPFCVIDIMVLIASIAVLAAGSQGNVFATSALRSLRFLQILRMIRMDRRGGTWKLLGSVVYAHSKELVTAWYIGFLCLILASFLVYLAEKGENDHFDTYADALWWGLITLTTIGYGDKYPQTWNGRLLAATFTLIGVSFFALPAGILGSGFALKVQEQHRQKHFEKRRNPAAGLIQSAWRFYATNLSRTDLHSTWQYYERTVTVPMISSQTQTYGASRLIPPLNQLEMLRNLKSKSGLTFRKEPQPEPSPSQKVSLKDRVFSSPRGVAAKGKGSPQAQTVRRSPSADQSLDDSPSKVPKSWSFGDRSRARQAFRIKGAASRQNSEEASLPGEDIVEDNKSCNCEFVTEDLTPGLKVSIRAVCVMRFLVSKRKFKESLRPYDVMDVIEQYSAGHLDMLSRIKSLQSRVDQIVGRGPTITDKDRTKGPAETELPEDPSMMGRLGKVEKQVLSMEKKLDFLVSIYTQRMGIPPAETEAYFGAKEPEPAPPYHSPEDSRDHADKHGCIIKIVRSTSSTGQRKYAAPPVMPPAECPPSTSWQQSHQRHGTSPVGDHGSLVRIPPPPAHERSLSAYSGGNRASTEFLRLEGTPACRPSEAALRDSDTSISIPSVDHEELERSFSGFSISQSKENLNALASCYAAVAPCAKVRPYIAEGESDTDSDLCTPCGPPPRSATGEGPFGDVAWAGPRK
For test [4], the target named is Potassium voltage-gated channel subfamily KQT member 1 (Homo sapiens) (UniProt P51787). Kind of test: KCNQ1 activators by electrophysiology – IonWorks patch clamp, KCNQ1-CHO cells, orthogonal assay for KCNQ1 potentiator project, confirmation (AID 493184;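 active = current rise at least 3 SD above the untreated control mean in each of two repeat wells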). Conditions: automated patch clamp current, at 10 µM; stronger effect = higher value. The method in brief:
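Read-out: Percent current increase versus pre-compound level | Assay system: CHO cells carrying KCNQ1 | Measured by: Automated perforated-patch electrophysiology | Medium: External bath solution at pH 7.4 | Dosing: One dose, 10 µM final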
A general note: In patch-clamp work, channel activity is measured electrically.

In test [5] the target is Potassium voltage-gated channel subfamily E member 1 (Homo sapiens) + Potassium voltage-gated channel subfamily KQT member 1 (Homo sapiens) (UniProt P15382+P51787). Kind of test: KCNQ1-E1 channel activation – thallium flux, CHO-K1 KCNQ1/E1 cells, selectivity assay for KCNQ1 potentiator project, confirmation (AID 493186;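 active = mean duplicate activation above the buffer control mean plus 5 SD of those controls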). The note with it: FluxOR thallium flux, at 10 µM; stronger effect = higher value. In outline:
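Test system: CHO-K1 cells with KCNQ1/E1; dosing: one test concentration; signal: FluxOR Tl+ flux fluorescence, kinetic read; incubation: 90-min dye loading then 20-min compound exposure, both at room temperature; read-out basis: percent of R-L3 effect over buffer; replication: duplicate wells per compound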

Active and inactive are the calls of the source.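 Rule for the calls, unless noted: active = potentiation averaged over duplicate wells exceeding buffer-only control mean by more than 3 SD; inactive = the rest.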

Chain of Potassium voltage-gated channel subfamily E member 1 (Homo sapiens) + Potassium voltage-gated channel subfamily KQT member 1 (Homo sapiens) (P51787 whole entry, looked up): as the sequence (P51787 whole entry, looked up) above

As for `Cc1ccc(O)c(C(=O)CC(=O)c2cccc(F)c2)c1`, the outcome in test [1] and in test [4] was inactive. Moreover, the potentiation in test [2] was 24% (active); in test [3] it was 159% (active).

With `O=c1[nH]cc(N=Cc2cc(Cl)cc(Cl)c2O)c(=O)[nH]1`, the activation in test [1] is 188% (active). Besides, the outcome in test [2], in test [3] and in test [4] was inactive.

Consider `CN1CCC(Oc2ccccc2Sc2ccc(C(F)(F)F)cc2)CC1`, for which the result in test [1], in test [2], in test [3] and in test [4] was inactive.

Take `CC(=O)NC(C1C(=O)CC(C)(C)CC1=O)(C(F)(F)F)C(F)(F)F`: the result in test [1], in test [2], in test [3] and in test [4] was inactive.

Take `CCn1c(SCC(N)=O)nc2sc3c(c2c1=O)CCCC3`: the activation in test [1] was 153% (active). The potentiation was 34% (active) in test [2] and 147% (active) in test [3]. For the same compound, the result in test [4] was inactive.

For the compound `CC(OC(=O)CC1Sc2ccccc2NC1=O)C(=O)NC1CCCC1` (configuration not stated), the outcome in test [1], in test [2], in test [3] and in test [4] was inactive.

In the case of `COc1cc(OC)cc(C(=O)NC(=S)N2CCCCCC2)c1`, the result in test [1] and in test [4] was inactive. The figures for the potentiation in test [2] and in test [3] were 48% (active) and 198% (active), respectively.

As to `CCNc1nc(NCC)nc(C(=O)OCCO)n1`, the result in test [1], in test [2], in test [3], in test [4] and in test [5] was inactive.

`O=c1[nH]cc(S(=O)(=O)c2ccccc2)[nH]1`: the outcome in test [1], in test [2], in test [3] and in test [4] was inactive.

With `OCCN1CCN(CCCN2c3ccccc3Sc3ccc(Cl)cc32)CC1`, the outcome in test [1], in test [2], in test [3] and in test [4] was inactive.

On to `Cc1ccc(/C=C/C(=O)c2ccccc(=O)c2O)cc1C`, for which the activation in test [1] is 174% (active). The potentiation in test [2] is 56.5% (active); in test [3], 276% (active). The outcome in test [4] was inactive.

In the case of `COc1ccc(C(=O)NC(=S)NNC(=O)c2ccc(C)cc2)cc1`, the outcome in test [1] and in test [4] was inactive. The potentiation in test [2] is 142% (active); in test [3], 250% (active). Besides, in test [5], the activation was 62.3% (active).

For the compound `O=[N+]([O-])c1cccc(/C=N/Nc2nc(NCc3ccccc3)nc(N3CCOCC3)n2)c1O`, the outcome in test [1], in test [2], in test [3], in test [4] and in test [5] was inactive.

Turning to `CC1CN(c2nc(-c3ccc(Br)cc3)nnc2-c2ccccc2)CC(C)N1` (configuration not stated), the result in test [1], in test [2], in test [3] and in test [4] was inactive.

Take `Cc1ccc(-c2nnc(SCC(=O)N/N=C/c3ccccc3C(=O)O)n2-c2ccc(Cl)cc2)cc1`: the result in test [1], in test [2], in test [3], in test [4] and in test [5] was inactive.

In the case of `Cc1ccnc(NS(=O)(=O)c2ccc(NC(=O)C34CC5CC(CC(C5)C3)C4)cc2)n1`, the result in test [1], in test [2], in test [3] and in test [4] was inactive.

For `O=C(NC1CCCC1)C(c1cccnc1)N(C(=O)c1csnn1)C1CC1` (configuration not stated), the result in test [1], in test [2], in test [3] and in test [4] was inactive.

Regarding `CC(C)(C)NC(=O)C(=O)NNC(=O)c1cccc(F)c1`, the activation in test [1] is 201% (active). The potentiation in test [2] was 87.5% (active); in test [3], 228% (active). In addition, the outcome in test [4] was inactive.

For `CC(NC(=O)c1ccccc1Cl)C1CC2CCC1C2` (configuration not stated), the outcome in test [1], in test [2], in test [3], in test [4] and in test [5] was inactive.

For the compound `COc1ccc(-c2csc(NC(=S)NC(=O)c3ccco3)n2)cc1`, the activation in test [1] was 264% (active). The potentiation is 80.5% (active) in test [2] and 216% (active) in test [3]. Besides, the result in test [4] was inactive.

As for `CCOc1cccc(/C=N/NC(=O)C2CCCC2)c1O`, the outcome in test [1], in test [2], in test [3], in test [4] and in test [5] was inactive.

For `CCCC(=O)N(Cc1cccnc1)c1nc2c(OC)ccc(Cl)c2s1`, the outcome in test [1], in test [3], in test [4] and in test [5] was inactive. In test [2], the potentiation was 51.5% (active).

With `CC1(C)CC(Nc2ccc(Nc3ccccc3)cc2)CC(C)(C)N1`, the result in test [1], in test [3], in test [4] and in test [5] was inactive. Further, in test [2], the potentiation was 23.5% (active).

Take `C=CCNC(=S)NNC(=O)COc1c(Cl)cc(Cl)cc1Cl`: the result in test [1], in test [2], in test [3], in test [4] and in test [5] was inactive.

In the case of `CCOC(=O)CSC(=S)NC(=O)c1ccc(OC)cc1`, the result in test [1], in test [4] and in test [5] was inactive. Also, the potentiation in test [2] is 18.5% (active); in test [3], 147% (active).

For the compound `CC(C)(C)c1ccc(C(=O)NC(=S)Nc2nc3c(s2)CCCC3)cc1`, in test [1], the activation is 210% (active). Further, the results for the potentiation in test [2] and in test [3] were 91% (active) and 217% (active), respectively. In addition, the result in test [4] was inactive.

Take `CCCOc1ccccc1Cn1c(=O)oc2ccc(C)cc21`: the outcome in test [1], in test [2], in test [3] and in test [4] was inactive.

As for `Cc1ccc(-n2c(=S)[nH]c3sc4c(c3c2=O)CCC4)cc1`, in test [1], the activation is 158% (active). Further, the potentiation was 42.5% (active) in test [2] and 176% (active) in test [3]. Further, in test [4], the outcome was inactive.

In the case of `CCN(CC)S(=O)(=O)c1cccc(C(=O)N/N=C/c2cccc(O)c2O)c1`, the result in test [1], in test [2], in test [3], in test [4] and in test [5] was inactive.

The values are drawn from PubChem BioAssay.
